Source: ChEMBL document CHEMBL4270573, “Novel nicotinoyl pyrazoline derivates bearing N-methyl indole moiety as antitumor agents: Design, synthesis and evaluation” (Eur J Med Chem, 2018)
The source made the active and inactive calls. The rule behind the calls is not given here.

Assays:
HeLa [1] = assay: Cell cycle arrest in human HeLa cells assessed as accumulation at G2/M phase after 6 to 24 hrs by propidium iodide staining based flow cytometric analysis; assay type: functional
Method in brief: (§1)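 HepG2 and HeLa cells were exposed to 0, 0.020, 0.040, 0.060, 0.080 or 0.10 µM for 6, 12 or 24 h. DNA content was stained with propidium iodide and analysed by flow cytometry to give the percentage of cells in G0/G1, S and G2/M phases; sub-G1 cells were also recorded.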

HeLa [2] = assay: Cell cycle arrest in human HeLa cells assessed as accumulation at G0/G1 phase at 0.060 uM after 24 hrs by propidium iodide staining based flow cytometric analysis (reference value: 66.26%); assay type: functional; method in brief: as §1
HeLa [3] = assay: Induction of apoptosis in human HeLa cells assessed as necrotic cells at 0.060 uM after 24 hrs by Annexin V-FITC/propidium iodide staining based flow cytometric analysis (reference value: 0.242%); assay type: functional
Method in brief: (§2)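 HepG2 and HeLa cells were exposed to 0, 0.02, 0.040, 0.060, 0.080 and 0.10 µM for 6, 12 and 24 h. Cells were double-stained with Annexin V-FITC/PI and read by flow cytometry. Apoptotic rate was the percentage of FITC-positive cells, counting early plus late apoptotic.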

HepG2 [4] = assay: Cell cycle arrest in human HepG2 cells assessed as accumulation at G0/G1 phase at 0.040 uM after 24 hrs by propidium iodide staining based flow cytometric analysis (reference value: 55.63%); assay type: functional; method in brief: as §1
HepG2 [5] = assay: Cell cycle arrest in human HepG2 cells assessed as accumulation at S phase at 0.020 uM after 24 hrs by propidium iodide staining based flow cytometric analysis (reference value: 20.40%); assay type: functional; method in brief: as §1
Tubulin (Homo sapiens) = Tubulin (Homo sapiens) (UniProt P68371+Q9H4B7+P0DPH7+P68366+Q13509+Q71U36+P04350+Q3ZCM7+P07437+P68363+Q9BQE3+Q6PEY2+Q13885+Q9BVA1+Q9BUF5); assay: Inhibition of tubulin polymerization in human HepG2 cells assessed as abnormal mitotic spindle formation at 0.04 to 0.1 uM after 12 hrs by DAPI staining based immunofluorescence confocal laser scanning microscopic analysis; assay type: cell-based
HepG2 [6] = assay: Induction of apoptosis in human HepG2 cells assessed as late apoptotic cells at 0.060 uM after 24 hrs by Annexin V-FITC/propidium iodide staining based flow cytometric analysis (reference value: 2.93%); assay type: functional; method in brief: as §2
[7] = Inhibition of porcine brain tubulin polymerization measured over 30 mins; parameters: species or system Sus scrofa
HeLa [8] = assay: Induction of apoptosis in human HeLa cells assessed as viable cells at 0.080 uM after 24 hrs by Annexin V-FITC/propidium iodide staining based flow cytometric analysis (reference value: 88.6%); assay type: functional; conditions: read-out: Activity; method in brief: as §2
[9] = Selectivity index, ratio of CC50 for HEK293T cells to GI50 for human MCF7 cells; assay type: toxicity; conditions: HEK293T cells and MCF7 cells, read-out: Selectivity Index
Method in brief: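 Ratio CC50/GI50: CC50 is the concentration reducing non-tumour 293T cell proliferation by 50%; GI50 is the concentration reducing cancer cell proliferation by 50%.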

HepG2 [10] = assay: Cell cycle arrest in human HepG2 cells assessed as accumulation at G2/M phase at 0.060 uM after 24 hrs by propidium iodide staining based flow cytometric analysis (reference value: 20.17%); assay type: functional; method in brief: as §1
HepG2 [11] = assay: Cell cycle arrest in human HepG2 cells assessed as accumulation at G0/G1 phase at 0.060 uM after 24 hrs by propidium iodide staining based flow cytometric analysis (reference value: 55.63%); assay type: functional; method in brief: as §1
HepG2 [12] = assay: Cell cycle arrest in human HepG2 cells assessed as accumulation at S phase at 0.080 uM after 24 hrs by propidium iodide staining based flow cytometric analysis (reference value: 20.40%); assay type: functional; method in brief: as §1
HeLa [13] = assay: Induction of apoptosis in human HeLa cells assessed as necrotic cells at 0.080 uM after 24 hrs by Annexin V-FITC/propidium iodide staining based flow cytometric analysis (reference value: 0.242%); assay type: functional; method in brief: as §2
HeLa [14] = assay: Growth inhibition of human HeLa cells after 48 hrs by MTT assay; assay type: functional
Method in brief: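 Proliferation read-out; GI50 taken as the concentration giving 50% reduction of cancer cell proliferation.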

HepG2 [15] = assay: Induction of apoptosis in human HepG2 cells assessed as early apoptotic cells at 0.10 uM after 24 hrs by Annexin V-FITC/propidium iodide staining based flow cytometric analysis (reference value: 2.31%); assay type: functional; method in brief: as §2
HeLa [16] = assay: Antitumor activity against human HeLa cells xenografted in nude mouse assessed as tumor volume at 10 mg/kg, ip after 14 days (reference value: 2292.17 mm3); assay type: functional
HeLa [17] = assay: Cell cycle arrest in human HeLa cells assessed as accumulation at G0/G1 phase at 0.080 uM after 24 hrs by propidium iodide staining based flow cytometric analysis (reference value: 66.26%); assay type: functional; method in brief: as §1
Mus musculus [18] = assay: Toxicity in nude mouse xenografted with human HeLa cells assessed as ulceration at 10 to 20 mg/kg, ip after 14 days; assay type: organism-based; conditions: in vivo, 336 h
HeLa [19] = assay: Cell cycle arrest in human HeLa cells assessed as accumulation at S phase at 0.040 uM after 24 hrs by propidium iodide staining based flow cytometric analysis (reference value: 17.46%); assay type: functional; method in brief: as §1
HepG2 [20] = assay: Cell cycle arrest in human HepG2 cells assessed as accumulation at G0/G1 phase at 0.10 uM after 24 hrs by propidium iodide staining based flow cytometric analysis (reference value: 55.63%); assay type: functional; method in brief: as §1
Mus musculus [21] = assay: Cardiotoxicity in nude mouse xenografted with human HeLa cells assessed as cellular inflammatory infiltration in heart at 10 to 20 mg/kg, ip after 14 days by hematoxylin and eosin staining based microscopic analysis; assay type: toxicity, organism-based; conditions: in vivo, 336 h
Method in brief: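 Excised tumours and heart, liver, kidney and spleen were H&E-stained and examined microscopically. Tumour scoring covered cell arrangement and necrosis. Organ scoring covered inflammatory infiltration, edema, necrosis and cell morphology.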

HepG2 [22] = assay: Induction of apoptosis in human HepG2 cells assessed as late apoptotic cells at 0.040 uM after 24 hrs by Annexin V-FITC/propidium iodide staining based flow cytometric analysis (reference value: 2.93%); assay type: functional; method in brief: as §2
HepG2 [23] = assay: Induction of apoptosis in human HepG2 cells assessed as necrotic cells at 0.040 uM after 24 hrs by Annexin V-FITC/propidium iodide staining based flow cytometric analysis (reference value: 0.270%); assay type: functional; method in brief: as §2
HepG2 [24] = assay: Induction of apoptosis in human HepG2 cells assessed as necrotic cells at 0.060 uM after 24 hrs by Annexin V-FITC/propidium iodide staining based flow cytometric analysis (reference value: 0.270%); assay type: functional; method in brief: as §2
HeLa [25] = assay: Induction of apoptosis in human HeLa cells assessed as necrotic cells at 0.10 uM after 24 hrs by Annexin V-FITC/propidium iodide staining based flow cytometric analysis (reference value: 0.242%); assay type: functional; method in brief: as §2
HeLa [26] = assay: Induction of apoptosis in human HeLa cells assessed as late apoptotic cells at 0.10 uM after 24 hrs by Annexin V-FITC/propidium iodide staining based flow cytometric analysis (reference value: 4.98%); assay type: functional; method in brief: as §2
Mus musculus [27] = assay: Toxicity in nude mouse xenografted with human HeLa cells assessed as necrosis in spleen at 10 to 20 mg/kg, ip after 14 days by hematoxylin and eosin staining based microscopic analysis; assay type: organism-based; conditions: in vivo, 336 h
HeLa [28] = assay: Induction of apoptosis in human HeLa cells assessed as late apoptotic cells at 0.080 uM after 24 hrs by Annexin V-FITC/propidium iodide staining based flow cytometric analysis (reference value: 4.98%); assay type: functional; method in brief: as §2

COc1cccc(C2=NN(C(=O)c3ccc(C)nc3)C(c3cn(C)c4ccc(OC)cc34)C2)c1 (centres undefined)
Activity (HeLa [1]): Dose-dependent effect | Activity (HeLa [2]): 8.57% | Activity (HeLa [3]): 0.484% | Activity (HepG2 [4]): 28.39% | Activity (HepG2 [5]): 19.81% | inhibition (Tubulin (Homo sapiens)): Active | Activity (HepG2 [6]): 4.9% | IC50 [7]: 1600 nM | viability at 0.08 µM (HeLa [8]): 61.8% | selectivity ratio [9]: 3 to 10 | Activity (HepG2 [10]): 41.92% | Activity (HepG2 [11]): 15.79% | Activity (HepG2 [12]): 28.38% | Activity (HeLa [13]): 1.02% | GI50 (HeLa [14]): 34 nM | Activity (HepG2 [15]): 18.5% | Activity (HeLa [16]): 1213.02 mm3 | Activity (HeLa [17]): 5.36% | Activity (Mus musculus [18]): Non-Toxic | Activity (HeLa [19]): 7.43% | Activity (HepG2 [20]): 8.57% | Activity (Mus musculus [21]): Non-Toxic | Activity (HepG2 [22]): 6.24% | Activity (HepG2 [23]): 2.2% | Activity (HepG2 [24]): 1.45% | Activity (HeLa [25]): 0.76% | Activity (HeLa [26]): 8.26% | Activity (Mus musculus [27]): Non-Toxic | Activity (HeLa [28]): 7.03%
